Rows were chosen to be rich in hits. Some 2.3% of all compounds tested hit in one or more screens of this group.
HIF activator = HIF pathway transcriptional activation; U2OS HRE-luciferase reporter, luminescence; normalized: DMSO 0%, desferrioxamine 100%; activation, % at 7.5 µM (by protocol); 0.32% of 300,000 active; AID 1910;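 active = mean activation of at least 10% of the iron chelator positive control signal, with at least half of replicates also reaching 10%; inconclusive = mean and replicate majority disagree about reaching 10%; inactive = mean and most replicates under 10%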
T cruzi inh = T. cruzi replication inhibition; inhibition, % (no concentration beside the values); AID 1885; 1.4% of 300,000 active; T. cruzi beta-gal in NIH3T3, luminescence, 90 h;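 active = mean inhibition across valid replicates above about 55%, limit read from the data; inconclusive = mean below that limit but half or more replicates reach it; inactive = mean below it, under half of replicates reach it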;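 also: signal also drops with host cell toxicity which is not excluded here; 0% = plate median of DMSO wells and 100% = zero luminescence signal; higher percent means less beta-gal luminescence so fewer parasites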
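System: Mouse NIH/3T3 fibroblasts infected with β-gal-expressing T. cruzi Tulahuen C4 | Quantity: NIH/3T3 cells, 5,000 per well | Reagent: 5000 reporter trypomastigotes per well | Dosing: Compound pinned at 50 nL/well, DMSO | Schedule: 3 h host attachment, then at least 90 h co-culture | Detection: GalScreen luminescence, 60 min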
Bfl-1 A1 inh = inhibitors of the anti-apoptotic protein A1, read as caspase activation; MEF A1-2A-BIM cells, Caspase-Glo 3/7 luminescence, 3 h; percent of clofoctol response, vehicle zero; 0.066% of 330,000 active; caspase activation, % (concentration not given with the values);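 active = over half of replicate activation scores above 10%, or exactly half above 10 with the replicate mean above 10; inconclusive = replicate mean below 10 yet half the replicates above 10; inactive = over half of replicates below 10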
Beta cell apopt = blocks beta cell apoptosis | 0.8% of 300,000 active | INS-1E cytokine-induced death, ATP luminescence, 48 h; percent of positive-control rescue, neutral wells zero | protection from apoptosis, % (test concentration not listed);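 active = Every replicate reaches about 75%, or at least half do and their mean reaches it too, limit read from the data; inconclusive = At least half of replicates reach the limit but their mean does not; inactive = Under half of replicates reach the limit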;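 also: 0% = cytokine-treated negative control wells and 100% = positive control rescue; higher means more ATP so stronger rescue from cytokine killing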
KLF5 inhibitor = suppresses KLF5 promoter-driven expression; DLD-1 KLF5 promoter-luciferase reporter, luminescence; 0.23% of 290,000 active; inhibition, % at 5 µM; AID 1700;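 active = inhibition above a per-plate limit of that plate's mean compound inhibition plus 3 SD, cut at about 60% in these data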;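 also: 0% = DMSO wells and 100% = LY294002 at 200 µM; higher means less KLF5 promoter-driven luciferase light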
Starred values were filed as active, the others as inactive; ? = inconclusive; nt = not tested or not shown.

SMILES | HIF activator | T cruzi inh | Bfl-1 A1 inh | Beta cell apopt | KLF5 inhibitor
O=C(CNC(=O)c1ccc2c(c1)OCO2)N/N=C/c1cc(Br)ccc1O | 1.4 | 6.1 | -0.6 | 81.0* | 44.5
CCCOc1ccc(N2C(=O)CC(N(CCc3ccc(OC)c(OC)c3)C(=S)Nc3ccccc3)C2=O)cc1 (centres undefined) | 0.2 | 63.7* | 0.1 | 47.6 | -2.5
O=S(=O)(c1ccc(OC(F)(F)F)cc1)N1CCC(O)(c2cccc(C(F)(F)F)c2)CC1 | 1.8 | 36.3 | -1.0 | 7.5 | -15.4
CC(C)(C)N(Cc1ccccc1)C(=O)COC(=O)CNC(=O)c1ccco1 | -0.2 | -6.3 | 15.8* | -9.6 | nt
CCOC(=O)c1ncn2c1[C@@H]1CCNC1C(=O)c1cc(OC)ccc1-2 (some centres undefined) | nt | nt | 0.0 | -4.9 | nt
CN(CC(=O)Nc1ccc(Cl)c(C(F)(F)F)c1)C(=O)c1cccc2cccnc12 | nt | nt | -1.7 | 2.2 | nt
Cc1ccc(-c2nc3ccccc3[nH]2)cc1NC(=O)c1ccc2c(c1)OCO2 | 1.1 | 25.3 | 0.2 | -2.5 | -16.1
CCCOc1ccc(NC(=O)OC2CCN(C)CC2)cc1 | 0.8 | 54.6* | -0.5 | -11.0 | -41.2
CCOc1ccc(NS(=O)(=O)c2ccc(C(=O)N3CCC3)cc2)cc1 | -0.9 | -12.6 | 0.5 | 6.8 | -4.4
CCC(C)NC(=O)NC1C(NC(=O)NC(C)CC)N(C)C(=O)N1C (centres undefined) | 0.3 | -14.3 | -0.8 | nt | -22.7
CCC(C)NCCOCCOc1ccc(C)cc1Br (centres undefined) | 0.2 | 44.2 | 1.0 | -12.5 | 3.9
COc1ccccc1C(=O)NCCC(=O)Nc1ncccc1O | -0.1 | 1.2 | 0.6 | -2.2 | -22.7
COc1cccc(CN2CCC(Oc3ccc(C(=O)N4CCCCC4)cc3)CC2)c1O | -0.5 | 5.7 | -0.4 | 3.6 | -14.0
CC(C)NCC(O)COC1C2CC3CC(C2)CC1C3 (centres undefined) | -0.1 | 61.5* | 0.2 | 2.0 | -1.8
Nc1c(Cl)ncnc1N/N=C/c1ccnc2ccccc12 | 1.7 | -14.4 | -0.9 | 4.0 | -15.6
COC(=O)c1cc(NC(=O)c2cc(-c3ccc(Cl)cc3)oc2C(F)(F)F)ccc1N1CCOCC1 | -0.4 | 62.8* | -1.0 | 0.2 | 2.9
Cc1cc(C)c(C#N)c(SCc2ccc(F)cc2)n1 | -0.1 | -8.8 | 0.1 | 6.4 | -30.6
O=C(O)c1ccc(N=NNc2cccc([N+](=O)[O-])c2)cc1 | 0.9 | 1.0 | -9.0 | -3.9 | -106.8
COc1ccc(/C=N/Nc2cc(C)nc3ccccc23)cc1 | 1.7 | 64.1* | -0.2 | 50.1 | -59.5
CCCCCOc1ccc(Cn2ccnc2)cc1[N+](=O)[O-] | 0.1 | 61.8* | 0.6 | -3.6 | -13.2
O=C(CCN1CCOCC1)c1ccc(Cl)cc1 | -0.6 | 75.4* | 0.8 | -4.1 | -13.5
NCCCn1c(C(=O)c2cc(Cl)c(N)c(Cl)c2)c2ccc([N+](=O)[O-])cc2[n+]1[O-] | 4.9 | 24.3 | 0.5 | 86.9* | nt
O=C(Nc1cccnc1)c1cccnc1 | 0.2 | 0.8 | 0.6 | 104.9* | -8.6
CN(C)CCCNc1ncc(C(F)(F)F)cc1Cl | -0.3 | 63.2* | -0.3 | 1.6 | -17.1
O=C(NC(=S)Nc1cc(-c2nc3ccccc3[nH]2)ccc1Cl)c1ccc2c(c1)OCO2 | 0.4 | 42.0 | -3.6 | 88.8* | -81.3
SMILES | HIF activator | T cruzi inh | Bfl-1 A1 inh | Beta cell apopt | KLF5 inhibitor
COc1cc(-c2nc3ccc(C)cn3c2NCc2ccccc2)ccc1-c1cccc(Cl)c1 | nt | nt | -1.5 | 102.0* | nt
COc1ccc(CC(=O)Nc2ncc([N+](=O)[O-])s2)cc1OC | 0.5 | 62.8* | 0.3 | -2.7 | -7.8
N#C/C(C(=O)Nc1ccc(Cl)cc1)=C(/S)Nc1ccccc1 | 0.7 | 79.0* | -5.1 | nt | 0.1
O=C(NNC(=O)c1cccnc1SCc1cccc([N+](=O)[O-])c1)c1ccccn1 | 29.9* | 65.4* | 0.1 | nt | 18.0
C#CCOCCOCCOCCNc1nc(N2CCN(C(=O)CCCCCCCCCCNC(=O)[C@H]([C@@H](C)CC)n3cc(CCCCCN)nn3)CC2)nc(N2CCN(C(=O)CCCCCCCCCCNC(=O)[C@H]([C@@H](C)CC)n3cc(CCCCN=C(N)N)nn3)CC2)n1 | nt | nt | 0.7 | 97.7* | nt
O=C(C1=C[C@@H](c2csc3ccccc23)C[C@@H](OCc2ccc(CO)cc2)O1)N1CCN(Cc2ccccc2)CC1 | -4.2 | 68.4* | -0.7 | nt | -0.4
O=C1C(Cl)=C(NCCCO)C(=O)c2ccccc21 | -1.0 | -14.7 | -0.2 | 16.3 | -9.1
CCN(CC)S(=O)(=O)c1cccc(C(=O)/C=C2/N(C)c3ccccc3C2(C)C)c1 | -0.3 | 56.8* | 0.4 | 27.8 | -22.8
CCCn1c2c(c(O)c(C(=O)Nc3ccc(OC)cc3)c1=O)CCCC2 | -8.9 | 61.2* | 0.0 | 7.0 | -10.9
Cc1ccc(Nc2cc(C)c3c(O)cccc3n2)cc1C | 4.2 | 66.4* | -1.4 | 22.6 | -91.4
C#CCOCCOCCOCCNc1nc(N2CCN(C(=O)CCCCCCCCCCNC(=O)Cn3cc(CCCCCN)nn3)CC2)nc(N2CCN(C(=O)CCCCCCCCCCNC(=O)[C@H]([C@@H](C)CC)n3cc(CCCCN=C(N)N)nn3)CC2)n1 | nt | nt | -2.9 | 86.4* | nt
O=C(CN1C(=O)NC(c2ccc(F)cc2)C1=O)Nc1ccc2c(c1)OCCO2 (centres undefined) | nt | nt | 3.1 | 0.2 | nt
CSc1nc(N)nc2c1ncn2CC(=O)NCCNc1ccc([N+](=O)[O-])cn1 | nt | nt | -0.3 | -1.4 | nt
Cc1ccc(CNC(=O)Cn2cnc3cc([N+](=O)[O-])ccc3c2=O)cc1 | -0.1 | 50.1 | 0.2 | -7.6 | -24.3
COC(=O)CNc1nc(C2CC2)nc2c1nnn2Cc1ccccc1Cl | 0.1 | 20.3 | 0.4 | 0.9 | 6.9
O=C(Cc1ccc(F)cc1)Nc1nccs1 | 0.2 | -4.1 | -0.7 | -7.6 | -11.3
COc1cc(S(=O)(=O)NCc2ccncc2)ccc1Br | 0.5 | -6.0 | -0.7 | 52.3 | -10.8
c1ccc(-c2nc(-c3ccccn3)no2)cc1 | 0.5 | -13.6 | -7.4 | 40.1 | 26.5
O=[N+]([O-])c1ccc(Nc2nc(NC3CCCCC3)nc(N3CCCC3)n2)cc1 | -0.1 | 64.6* | -1.2 | 49.9 | -1.2
O=C(c1ccc(SCc2cccc(Br)c2)c([N+](=O)[O-])c1)N1CCN(c2ccccn2)CC1 | -0.3 | 58.4* | 0.5 | -4.3 | -5.3
O=C(NNC1=Nc2cccc3cccc1c23)c1ccc(Br)cc1 | -0.2 | 62.0* | 0.0 | 59.7 | 16.6
Cc1nn(Cc2ccc(F)cc2)c(Cl)c1/C=N/NC(=O)c1ccccc1 | 0.5 | 66.1* | -0.3 | 2.5 | 5.5
Cc1cc(C)n(-c2nc(NC(C)(C)C)nc(NC(C)(C)C)n2)n1 | -0.5 | -8.5 | 0.4 | ? | -16.1
COc1ccc(-c2c[n+]3c4n2CCCCC4=C(c2ccc(Br)cc2)C3)cc1 | -0.1 | 52.8 | 2.2 | 104.1* | -8.5
O=C(Cn1cnc([N+](=O)[O-])n1)N/N=C/c1cc(Cl)ccc1O | 15.2* | 26.6 | 0.4 | 38.4 | 39.7
O=S(=O)(NCc1ccncc1)c1ccc(Br)s1 | 0.7 | 18.1 | 0.1 | 115.9* | 14.0
CCN(CC(=O)Nc1c(F)cccc1F)C(=O)CCNC(=O)c1ccc([N+](=O)[O-])cc1 | -0.5 | 1.9 | -0.3 | -9.7 | nt
